Data on two compounds can be found in ChEMBL document CHEMBL2331482, “Synthesis of some new 2-(3-pyridyl)-4,5-disubstituted thiazoles as potent antimicrobial agents” (2013).

Holding throughout (format): functional
In test [1] the test system is Geotrichum candidum. Briefly: Antifungal activity against Geotricum candidum RCMB 05096 assessed as growth inhibition after 48 hrs by twofold serial dilution method. To be noted: RCMB 05096, 48 h. In short, it runs like this:
(§1)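 Fungi were tested by microdilution in Sabouraud liquid medium. Only compounds with disc-diffusion zones >10 mm went on to this test. DMF stocks (1000 µg/mL) were serially diluted twofold to 500–0.007 µg/mL. Sealed plates were held 48 h at 25 °C in a humid chamber. MIC was the lowest concentration without visible turbidity. DMF and uninoculated-medium controls ran in parallel.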

For test [2], the system named is Neisseria gonorrhoeae. Briefly: Antibacterial activity against Neisseria gonorrhoeae RCMB 010076 assessed as growth inhibition after 24 hrs by twofold serial dilution method. To be noted: RCMB 010076, 24 h. The method in brief: (§2)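 Broth microdilution in Müller–Hinton broth, 96-well plates. Only compounds giving disc-diffusion zones >10 mm were tested. DMF stocks (1000 µg/mL) were diluted twofold to a final 500–0.007 µg/mL, with about 10^6 CFU/mL bacteria. Sealed plates ran 24 h at 37 °C in a humid chamber. MIC was the lowest concentration with no visible turbidity. DMF and uninoculated-medium controls were included.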

Test [3] deals with Shigella flexneri. The test is described as follows: Antibacterial activity against Shigella flexneri RCMB 0100542 assessed as growth inhibition after 24 hrs by twofold serial dilution method. Conditions: RCMB 0100542, 24 h. The method in brief:
as §2

Test [4] relates to Talaromyces marneffei. The test is described as follows: Antifungal activity against Penicillium marneffei RCMB 01267 assessed as growth inhibition after 48 hrs by twofold serial dilution method. Conditions: RCMB 01267, 48 h. The method in brief:
as §1

Test [5] deals with Bacillus subtilis. Briefly: Antibacterial activity against Bacillus subtilis RCMB 010063 assessed as growth inhibition after 24 hrs by twofold serial dilution method. Conditions: RCMB 010063, 24 h. The method in brief: as §2
Test [6] has as its system Aspergillus clavatus. Briefly: Antifungal activity against Aspergillus clavatus RCMB 02593 assessed as growth inhibition after 48 hrs by twofold serial dilution method. Conditions: RCMB 02593, 48 h. In short, it runs like this: as §1
Test [7] has as its system Candida albicans. Briefly: Antifungal activity against Candida albicans RCMB 05035 assessed as growth inhibition after 48 hrs by twofold serial dilution method. To be noted: RCMB 05035, 48 h. The method in brief: as §1
The subject of test [8] is Pseudomonas aeruginosa. The test is described as follows: Antibacterial activity against Pseudomonas aeruginosa RCMB 010043 assessed as growth inhibition after 24 hrs by twofold serial dilution method. Conditions: RCMB 010043, 24 h. The method in brief: as §2
Test [9] relates to Streptococcus pyogenes. The test is described as follows: Antibacterial activity against Streptococcus pyogenes RCMB 010015 assessed as growth inhibition after 24 hrs by twofold serial dilution method. Conditions: RCMB 010015, 24 h. The method in brief: as §2
The test system of test [10] is Proteus vulgaris. The test is described as follows: Antibacterial activity against Proteus vulgaris RCMB 010085 assessed as growth inhibition after 24 hrs by twofold serial dilution method. Conditions: RCMB 010085, 24 h. The method in brief:
as §2

Test [11] concerns Enterococcus faecalis. Briefly: Antibacterial activity against Enterococcus faecalis RCMB 010068 assessed as growth inhibition after 24 hrs by twofold serial dilution method. Conditions: RCMB 010068, 24 h. The method in brief:
as §2

Test [12] has as its system Staphylococcus epidermidis. The test is described as follows: Ratio of ampicillin MIC to compound MIC for Staphylococcus epidermidis RCMB 010024.
The test system of test [13] is Staphylococcus epidermidis. The test is described as follows: Antibacterial activity against Staphylococcus epidermidis RCMB 010024 assessed as growth inhibition after 24 hrs by twofold serial dilution method. To be noted: RCMB 010024, 24 h. The method in brief:
as §2

In test [14] the test system is Aspergillus fumigatus. Briefly: Antifungal activity against Aspergillus fumigatus RCMB 02564 assessed as growth inhibition after 48 hrs by twofold serial dilution method. To be noted: RCMB 02564, 48 h. The method in brief:
as §1

For test [15], the system named is Klebsiella pneumoniae. The test is described as follows: Antibacterial activity against Klebsiella pneumoniae RCMB 010093 assessed as growth inhibition after 24 hrs by twofold serial dilution method. Conditions: RCMB 010093, 24 h. In short, it runs like this:
as §2

In test [16] the test system is Staphylococcus aureus. The test is described as follows: Antibacterial activity against Staphylococcus aureus RCMB 010027 assessed as growth inhibition after 24 hrs by twofold serial dilution method. To be noted: RCMB 010027, 24 h. The method in brief:
as §2

Converted amounts (≈) assume the structure as drawn.

Take `CC(=O)c1sc(-c2cccnc2)nc1C`: the minimal inhibitory concentration (MIC) in test [1] was determined as 0.48 µg/mL (≈ 2.2 µM); in [2], 15.6 µg/mL (≈ 71.6 µM); in test [3], 3.9 µg/mL (≈ 17.9 µM); in [4], 3.9 µg/mL (≈ 17.9 µM); in [5] it was 0.06 µg/mL (≈ 0.275 µM); in [6], 3.9 µg/mL (≈ 17.9 µM). Besides, the minimal inhibitory concentration (MIC) in test [7] amounted to 7.81 µg/mL (≈ 35.8 µM); in test [8] it was 500 µg/mL (≈ 2290 µM); in test [9] it was 3.9 µg/mL (≈ 17.9 µM); in test [10], 3.9 µg/mL (≈ 17.9 µM); in test [11], 7.81 µg/mL (≈ 35.8 µM); in [13], 0.24 µg/mL (≈ 1.1 µM). Further, the MIC in test [14] was found to be 1.95 µg/mL (≈ 8.93 µM); in test [15], 0.48 µg/mL (≈ 2.2 µM); in [16], 0.24 µg/mL (≈ 1.1 µM). The Ratio in test [12] was found to be 2.
For `Cc1csc(-c2cccnc2)n1`, the MIC in [1] stood at 1.95 µg/mL (≈ 11.1 µM); in [2] it was 62.5 µg/mL (≈ 355 µM); in test [3], 3.9 µg/mL (≈ 22.1 µM); in [4], 3.9 µg/mL (≈ 22.1 µM); in [5], 1.95 µg/mL (≈ 11.1 µM); in test [6], 15.6 µg/mL (≈ 88.7 µM). Besides, the MIC in [7] was found to be 31.2 µg/mL (≈ 177 µM); in test [8] it was 125 µg/mL (≈ 709 µM); in [9], 15.6 µg/mL (≈ 88.7 µM); in [10], 3.9 µg/mL (≈ 22.1 µM); in test [11], 31.2 µg/mL (≈ 177 µM); in test [13] it was 0.97 µg/mL (≈ 5.5 µM). The values for the MIC in test [14], in test [15] and in [16] were 7.81 µg/mL (≈ 44.3 µM), 1.95 µg/mL (≈ 11.1 µM) and 0.97 µg/mL (≈ 5.5 µM), respectively.
